Results on 10 compounds are retold here after ChEMBL document CHEMBL3608260 (Bioorg Med Chem Lett, 2015).

Non-standard residues stand in square brackets, D forms with d. Residues, ends and D or L forms follow the SMILES beside them. *: point of attachment. OBzl(3,5-(CF3)2) = FC(F)(F)c1cc(CO*)cc(C(F)(F)F)c1; Phe(4-Cl) = N[C@@H](Cc1ccc(Cl)cc1)C(=O)O; Phe(4-F) = N[C@@H](Cc1ccc(F)cc1)C(=O)O; Nle = CCCC[C@H](N)C(=O)O; βAla = NCCC(=O)O

What is called Emax is the maximal effect, on the per cent scale that the assay sets. Usually EC50 stands for the concentration needed to bring the measured effect to its halfway point. A higher EC50 goes with a need for much substance. Broadly, the inhibition is the change of the read-out against control, counted positive when it falls. What is called Ki is the equilibrium dissociation constant of an inhibitor or competing ligand from its target. Read a high Ki as a looser hold on the target. As a reminder, the IC50 is the concentration at which inhibition is half-maximal.

In test [1] the target is Mu-type opioid receptor (Rattus norvegicus) (UniProt P33535). As to the kind of experiment: (§1) Agonist activity at rat mu opioid receptor transfected in HN9.10 cells by [35S]GTPgammaS binding assay. The test is classed as functional, cell-based. Put shortly:
(§2)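 Membranes from transfected HN9.10 cells constitutively expressing human DOR or rat MOR. EC50 comes from non-linear regression of at least two independent experiments in duplicate. Emax = [Total bound − Basal]/[Basal − Non-specific] × 100.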
In general terms: GTPγS resists hydrolysis and so accumulates on activated G proteins.

The target in test [2] is Substance-P receptor (Cavia porcellus) (UniProt P30547). As to the kind of experiment: Antagonist activity at NK1 receptor in guinea pig ileum assessed as inhibition of substance P-induced muscle contraction in presence of naloxone. The test is classed as tissue-based.
Test [3] is described as follows: Selectivity ratio of Ki for rat mu opioid receptor to Ki for human delta opioid receptor.
For test [4], the target named is T1, Delta-type opioid receptor (Homo sapiens, UniProt P41143). Put plainly: Agonist activity at human delta opioid receptor transfected in HN9.10 cells by [35S]GTPgammaS binding assay. The test is classed as functional, cell-based. Put shortly: as §2
Test [5] addresses Mu-type opioid receptor (Rattus norvegicus, UniProt P33535). The test is described as §1. The test is classed as functional, cell-based. Put shortly: as §2
Test [6] deals with Delta-type opioid receptor (Mus musculus) (UniProt P32300). Put plainly: Agonist activity at delta opioid receptor in mouse vas deferens assessed as inhibition of electrically-stimulated muscle contraction at 1 uM relative to control.
For test [7], the target named is Mu-type opioid receptor (Cavia porcellus) (UniProt P97266). Put plainly: Agonist activity at mu opioid receptor in guinea pig ileum assessed as inhibition of electrically-stimulated muscle contraction at 1 uM relative to control. The test is classed as tissue-based.
Test [8] deals with Substance-P receptor (Rattus norvegicus, UniProt P14600). As to the kind of experiment: Displacement of [3H]-substance P from rat NK1 receptor transfected in CHO cells. The test is classed as cell-based.
A short description of test [9]: Ratio of Ki for rat NK1 receptor to Ki for human NK1 receptor.
Test [10] addresses T1, Delta-type opioid receptor. Put plainly: Displacement of [3H]-DPDPE from human delta opioid receptor transfected in HN9.10 cells. The test is classed as cell-based. On the technique in general: Displacement assays read how much labelled ligand stays bound in the presence of the test substance.
The target in test [11] is Mu-type opioid receptor (Cavia porcellus, UniProt P97266). Put plainly: Agonist activity at mu opioid receptor in guinea pig ileum assessed as inhibition of electrically-stimulated muscle contraction. The test is classed as tissue-based. Put shortly:
(§3)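 Electrically stimulated isolated tissue (mouse vas deferens or guinea pig ileum).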

The target in test [12] is Delta-type opioid receptor (Mus musculus, UniProt P32300). As to the kind of experiment: Agonist activity at delta opioid receptor in mouse vas deferens assessed as inhibition of electrically-stimulated muscle contraction. Put shortly: as §3
Sequence of Delta-type opioid receptor (Mus musculus, UniProt P32300) (P32300 whole entry): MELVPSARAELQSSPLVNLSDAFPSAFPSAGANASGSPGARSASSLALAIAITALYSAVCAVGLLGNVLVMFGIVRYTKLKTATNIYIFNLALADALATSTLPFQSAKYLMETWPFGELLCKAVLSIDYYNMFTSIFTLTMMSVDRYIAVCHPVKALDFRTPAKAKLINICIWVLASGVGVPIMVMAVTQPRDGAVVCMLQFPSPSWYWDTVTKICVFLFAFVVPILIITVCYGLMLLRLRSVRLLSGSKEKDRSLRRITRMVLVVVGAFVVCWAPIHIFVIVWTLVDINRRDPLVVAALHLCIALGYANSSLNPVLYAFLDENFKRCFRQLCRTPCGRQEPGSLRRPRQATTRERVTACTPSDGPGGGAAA

T1 sequence (P41143 whole entry): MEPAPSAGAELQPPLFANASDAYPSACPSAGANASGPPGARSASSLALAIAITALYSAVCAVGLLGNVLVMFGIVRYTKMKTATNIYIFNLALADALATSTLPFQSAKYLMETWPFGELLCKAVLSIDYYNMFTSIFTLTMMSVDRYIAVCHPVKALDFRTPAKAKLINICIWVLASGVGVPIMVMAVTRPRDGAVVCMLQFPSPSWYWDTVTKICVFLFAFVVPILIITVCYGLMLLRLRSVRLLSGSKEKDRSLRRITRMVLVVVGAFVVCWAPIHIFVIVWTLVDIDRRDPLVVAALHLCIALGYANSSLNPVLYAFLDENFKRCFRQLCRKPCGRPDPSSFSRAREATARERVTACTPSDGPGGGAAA
Sequence of Mu-type opioid receptor (Rattus norvegicus) (P33535 whole entry): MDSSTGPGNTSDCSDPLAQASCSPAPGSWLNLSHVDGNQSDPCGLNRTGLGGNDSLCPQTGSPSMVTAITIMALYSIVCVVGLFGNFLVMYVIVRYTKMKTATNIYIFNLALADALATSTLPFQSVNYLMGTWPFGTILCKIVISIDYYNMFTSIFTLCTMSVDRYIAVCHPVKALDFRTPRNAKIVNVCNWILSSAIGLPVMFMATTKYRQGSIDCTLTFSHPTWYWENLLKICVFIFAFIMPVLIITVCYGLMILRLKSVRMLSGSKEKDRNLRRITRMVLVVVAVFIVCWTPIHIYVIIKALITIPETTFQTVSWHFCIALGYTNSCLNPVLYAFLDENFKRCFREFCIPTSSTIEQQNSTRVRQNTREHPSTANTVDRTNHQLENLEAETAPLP
Sequence of Substance-P receptor (Cavia porcellus) (P30547 whole entry): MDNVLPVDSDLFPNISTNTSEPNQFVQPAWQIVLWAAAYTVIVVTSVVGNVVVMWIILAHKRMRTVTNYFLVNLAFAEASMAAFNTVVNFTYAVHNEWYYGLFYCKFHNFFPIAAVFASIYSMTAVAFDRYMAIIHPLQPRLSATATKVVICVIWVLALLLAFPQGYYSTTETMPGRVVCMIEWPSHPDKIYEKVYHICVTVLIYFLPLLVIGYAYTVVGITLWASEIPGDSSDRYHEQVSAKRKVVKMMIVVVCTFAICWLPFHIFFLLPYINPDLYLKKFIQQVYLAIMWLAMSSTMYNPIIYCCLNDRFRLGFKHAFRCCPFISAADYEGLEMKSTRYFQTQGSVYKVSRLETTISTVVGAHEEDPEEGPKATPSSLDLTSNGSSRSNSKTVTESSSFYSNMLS
Sequence of Substance-P receptor (P14600 whole entry): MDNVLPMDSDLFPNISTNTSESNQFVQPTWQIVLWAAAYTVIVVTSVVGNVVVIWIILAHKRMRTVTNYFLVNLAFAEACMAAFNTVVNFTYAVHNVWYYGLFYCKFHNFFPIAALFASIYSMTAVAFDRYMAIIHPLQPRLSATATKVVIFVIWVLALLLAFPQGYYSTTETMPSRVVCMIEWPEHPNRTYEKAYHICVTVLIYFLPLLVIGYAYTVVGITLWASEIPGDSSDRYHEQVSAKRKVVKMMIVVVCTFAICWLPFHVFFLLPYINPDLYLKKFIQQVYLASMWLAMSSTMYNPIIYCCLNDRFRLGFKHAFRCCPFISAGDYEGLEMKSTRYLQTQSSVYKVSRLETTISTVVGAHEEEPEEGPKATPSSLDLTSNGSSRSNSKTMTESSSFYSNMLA
Sequence of Mu-type opioid receptor (Cavia porcellus, UniProt P97266) (P97266 whole entry): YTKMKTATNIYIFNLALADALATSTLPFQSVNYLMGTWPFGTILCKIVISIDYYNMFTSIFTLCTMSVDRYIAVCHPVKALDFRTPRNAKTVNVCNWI
Sequence of Mu-type opioid receptor (Cavia porcellus) (P97266 whole entry): as above
Sequence of Mu-type opioid receptor (Rattus norvegicus, UniProt P33535) (P33535 whole entry): as the sequence (P33535 whole entry) above
Sequence of Delta-type opioid receptor (Mus musculus) (P32300 whole entry): as the sequence (P32300 whole entry) above

In [1], `C[C@@H](NC(=O)[C@@H](N)Cc1ccc(O)cc1)C(=O)NCC(=O)N[C@@H](Cc1ccccc1)C(=O)N[C@@H](Cc1c[nH]c2ccccc12)C(=O)OCc1cc(C(F)(F)F)cc(C(F)(F)F)c1` (H-Y[dA]GFW-{OBzl(3,5-(CF3)2)}) returned an Emax of 14%. Besides, in test [2], the Ke turned out to be 38 nM.

Take `C[C@@H](NC(=O)[C@@H](N)Cc1ccc(O)cc1)C(=O)NCC(=O)N[C@@H](Cc1ccc(Cl)cc1)C(=O)NCC(=O)N[C@@H](Cc1c[nH]c2ccccc12)C(=O)OCc1cc(C(F)(F)F)cc(C(F)(F)F)c1` (H-Y[dA]G[Phe(4-Cl)]GW-{OBzl(3,5-(CF3)2)}): the Ke in test [2] was 30 nM.

Consider `C[C@@H](NC(=O)[C@@H](N)Cc1ccc(O)cc1)C(=O)N[C@@H](Cc1c[nH]c2ccccc12)C(=O)OCc1cc(C(F)(F)F)cc(C(F)(F)F)c1`, for which the results for the Ratio Ki in test [3] and in test [9] were 1.8 and 730, respectively. Moreover, the Emax in [4] was 36%; in test [1], 26%. Further, a half-maximal effect in test [5] (EC50) was put at 170 nM. For the same compound, the inhibition was determined as 5.5% in test [6] and 3.3% in test [7]. The compound further returned a Ki in [8] of 2.9 nM. Also, the Ke in test [2] amounted to 49 nM.

For `CCCC[C@H](NC(=O)[C@H](Cc1ccccc1)NC(=O)CNC(=O)[C@@H](C)NC(=O)[C@@H](N)Cc1ccc(O)cc1)C(=O)N[C@@H](Cc1c[nH]c2ccccc12)C(=O)OCc1cc(C(F)(F)F)cc(C(F)(F)F)c1` (H-Y[dA]GF[Nle]W-{OBzl(3,5-(CF3)2)}), the Ke in [2] came out at 13 nM.

`Cc1cc(O)cc(C)c1C[C@H](N)C(=O)N[C@H](C)C(=O)N[C@@H](Cc1c[nH]c2ccccc12)C(=O)OCc1cc(C(F)(F)F)cc(C(F)(F)F)c1` came in with an EC50 in [4] of 12 nM. Besides, in test [2], the Ke is 110 nM.

Regarding `C[C@@H](NC(=O)[C@@H](N)Cc1ccc(O)cc1)C(=O)NCC(=O)N[C@@H](Cc1ccc(F)cc1)C(=O)NCC(=O)N[C@@H](Cc1c[nH]c2ccccc12)C(=O)OCc1cc(C(F)(F)F)cc(C(F)(F)F)c1` (H-Y[dA]G[Phe(4-F)]GW-{OBzl(3,5-(CF3)2)}), in [2], the Ke was 10 nM.

Consider `C[C@@H](NC(=O)[C@@H](N)Cc1ccc(O)cc1)C(=O)NCC(=O)N[C@@H](Cc1c[nH]c2ccccc12)C(=O)OCc1cc(C(F)(F)F)cc(C(F)(F)F)c1` (H-Y[dA]GW-{OBzl(3,5-(CF3)2)}), for which the Ki in test [10] was found to be 310 nM; in test [8] it was 15 nM. The Ratio Ki was determined as 0.16 in test [3] and 500 in test [9]. Besides, the Emax in [4] turned out to be 33%; in [1], 34%. Also, in test [2], the Ke turned out to be 5 nM. Further, the IC50 in test [11] is 840 nM.

Regarding `C[C@@H](NC(=O)[C@@H](N)Cc1ccc(O)cc1)C(=O)NCC(=O)N[C@@H](Cc1ccc(F)cc1)C(=O)OCc1cc(C(F)(F)F)cc(C(F)(F)F)c1`, the Ki in [10] was found to be 56 nM; in test [8], 230 nM. This compound also displayed an EC50 in test [4] of 6.7 nM. Moreover, the Emax in test [4] was found to be 78%; in [1], 58%. Moreover, the IC50 in [12] turned out to be 180 nM; in test [11], 210 nM. Also, in [2], the Ke worked out at 52 nM.

Take `Cc1cc(O)cc(C)c1C[C@H](N)C(=O)N[C@H](C)C(=O)N[C@@H](Cc1c[nH]c2ccccc12)C(=O)NCc1cc(C(F)(F)F)cc(C(F)(F)F)c1`: the Emax in test [4] is 50%. The Ke in [2] worked out at 22 nM.

`C[C@@H](NC(=O)[C@@H](N)Cc1ccc(O)cc1)C(=O)NCC(=O)N[C@@H](Cc1ccccc1)C(=O)NCCC(=O)N[C@@H](Cc1c[nH]c2ccccc12)C(=O)OCc1cc(C(F)(F)F)cc(C(F)(F)F)c1` (H-Y[dA]GF[βAla]W-{OBzl(3,5-(CF3)2)}): in [12], the IC50 amounted to 13 nM. In addition, in test [2], the Ke came out at 250 nM.
